From ChEMBL document CHEMBL1151906, “Discovery and structure-activity relationships of pentanedioic acid diamides as potent inhibitors of 11beta-hydroxysteroid dehydrogenase type I” (Bioorg Med Chem Lett, 2009)
Converted amounts (≈) assume the structure as drawn.

Assays:
[1] = Bioavailability in rat at 0.2 mg/kg, iv and 0.5 mg/kg, po; format: ADME, organism-based; settings: in vivo
Outline: (§1)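 Male rats given a low-dose cassette (cocktail): 0.2 mg/kg i.v. and 0.5 mg/kg p.o.; plasma PK parameters are means of 3 rats. Unchanged drug recovered in faeces collected 0–24 h after each route.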

[2] = Drug absorption in rat assessed as recovery of unchanged drug in feces at 0.5 mg/kg, po after 24 hrs; format: ADME, organism-based; parameters: dose 0.5 mg/kg, route oral; settings: faeces, read-out: Drug uptake; outline: as §1
[3] = target: T1, 11-beta-hydroxysteroid dehydrogenase 1 (Mus musculus, UniProt P50172); test: Inhibition of 11beta-HSD1 in mouse liver microsome
Outline: (§2)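 Liver microsome fractions (2.5 µg) used as the enzyme source. Run in 30 mM Hepes pH 7.4 with 1 mM EDTA, 1 mM G-6P and cortisone/NADPH (200 nM/200 µM). Incubated 150 min at 37 °C, stopped with 18β-glycyrrhetinic acid, cortisol read by HTRF.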

[4] = Volume of distribution at steady state in rat at 0.2 mg/kg, iv and 0.5 mg/kg, po; format: ADME, organism-based; settings: in vivo, read-out: Vdss; outline: as §1
[5] = target: T1, 11-beta-hydroxysteroid dehydrogenase 1; test: Inhibition of 11beta-HSD1 in mouse 3T3L1 cells assessed as cortisol level by HTRF assay; format: cell-based, 3T3-L1
Outline: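 3T3L1 cells differentiated 5 days into adipocytes, then cultured 4 days before 150 min exposure to compound (10^-5–10^-7 M). Cortisol in the culture supernatant is measured by HTRF to give 11β-HSD1 activity.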

[6] = Solubility in water; format: physicochemical
[7] = Half life in rat plasma at 0.2 mg/kg, iv and 0.5 mg/kg, po; format: ADME, organism-based; outline: as §1
[8] = Protein binding in human serum; format: ADME, cell-free; settings: read-out: PB (converted)
[9] = Drug absorption in rat assessed as recovery of unchanged drug in feces at 0.2 mg/kg, iv after 24 hrs; format: ADME, organism-based; parameters: dose 0.2 mg/kg, route intravenous; settings: faeces, read-out: Drug uptake; outline: as §1
[10] = target: T2, 11-beta-hydroxysteroid dehydrogenase 1 (Homo sapiens, UniProt P28845); test: Inhibition of human recombinant 11beta-HSD1 expressed in Escherichia coli assessed as cortisol level after 150 mins by HTRF assay
Target sequence in this assay (P28845 whole entry): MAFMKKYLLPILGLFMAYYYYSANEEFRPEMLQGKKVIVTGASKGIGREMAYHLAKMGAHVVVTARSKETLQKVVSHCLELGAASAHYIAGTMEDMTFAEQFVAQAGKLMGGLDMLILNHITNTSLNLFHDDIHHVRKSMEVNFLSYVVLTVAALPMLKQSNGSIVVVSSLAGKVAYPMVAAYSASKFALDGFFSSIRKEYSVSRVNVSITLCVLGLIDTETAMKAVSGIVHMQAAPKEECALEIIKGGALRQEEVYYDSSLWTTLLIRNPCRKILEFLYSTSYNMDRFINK

[11] = target: 11-beta-hydroxysteroid dehydrogenase 1 (Rattus norvegicus, UniProt P16232); test: Inhibition of 11beta-HSD1 in rat liver microsome; format: microsomes; outline: as §2
[12] = Clearance in rat at 0.2 mg/kg, iv and 0.5 mg/kg, po; format: ADME, organism-based; settings: in vivo; outline: as §1
[13] = target: T3, 11-beta-hydroxysteroid dehydrogenase type 2 (Homo sapiens, UniProt P80365); test: Inhibition of human recombinant 11beta-HSD2 expressed in Escherichia coli assessed as cortisol level after 60 mins by HTRF assay
T3 sequence (P80365 whole entry): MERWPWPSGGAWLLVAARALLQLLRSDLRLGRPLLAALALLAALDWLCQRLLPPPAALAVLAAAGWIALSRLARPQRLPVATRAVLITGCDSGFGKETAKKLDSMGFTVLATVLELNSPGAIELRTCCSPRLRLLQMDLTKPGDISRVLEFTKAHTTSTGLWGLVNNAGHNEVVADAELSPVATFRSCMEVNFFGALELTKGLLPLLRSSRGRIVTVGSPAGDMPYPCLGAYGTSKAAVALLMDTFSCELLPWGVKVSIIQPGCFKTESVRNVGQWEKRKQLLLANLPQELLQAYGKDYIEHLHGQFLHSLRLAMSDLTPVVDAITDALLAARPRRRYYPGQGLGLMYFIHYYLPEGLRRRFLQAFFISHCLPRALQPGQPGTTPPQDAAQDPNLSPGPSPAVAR
Outline: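 Enzyme is recombinant human 11β-HSD2 (E. coli-expressed) in 50 mM Tris pH 7.8 with 1 mM MgCl2 and 0.5 mM NAD. Reaction starts with 20 nM cortisol, runs at room temperature, and is stopped with carbenoxolone 10 µM. Cortisol is quantified by HTRF.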

[14] = target: T2, 11-beta-hydroxysteroid dehydrogenase 1; settings: at 1 µM
Target sequence in this assay (P28845 whole entry, looked up): as the sequence (P28845 whole entry) above

[15] = target: T2, 11-beta-hydroxysteroid dehydrogenase 1; test: Inhibition of human 11beta-HSD1
Target sequence in this assay (P28845 whole entry): as the sequence (P28845 whole entry) above

T1 sequence (P50172 whole entry): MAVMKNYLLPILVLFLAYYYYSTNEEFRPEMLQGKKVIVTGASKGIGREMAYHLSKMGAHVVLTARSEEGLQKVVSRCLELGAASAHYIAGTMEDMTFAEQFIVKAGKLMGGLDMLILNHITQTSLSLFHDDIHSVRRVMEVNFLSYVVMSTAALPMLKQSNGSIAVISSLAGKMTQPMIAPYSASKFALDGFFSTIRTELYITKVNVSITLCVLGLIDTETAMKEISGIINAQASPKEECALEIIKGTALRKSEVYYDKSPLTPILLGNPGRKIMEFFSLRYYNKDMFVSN
Sequence of 11-beta-hydroxysteroid dehydrogenase 1 (Rattus norvegicus, UniProt P16232) (P16232 whole entry): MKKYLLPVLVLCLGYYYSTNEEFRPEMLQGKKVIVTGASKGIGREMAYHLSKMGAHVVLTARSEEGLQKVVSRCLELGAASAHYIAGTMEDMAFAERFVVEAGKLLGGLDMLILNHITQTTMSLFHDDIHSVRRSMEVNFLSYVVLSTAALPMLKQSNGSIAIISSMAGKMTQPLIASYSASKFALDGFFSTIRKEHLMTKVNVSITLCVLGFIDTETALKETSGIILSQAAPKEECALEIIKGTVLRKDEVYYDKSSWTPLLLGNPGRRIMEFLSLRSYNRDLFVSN

For `CC(C)(CC(=O)NC1CC1)CC(=O)N[C@H]1C2CC3CC1C[C@](O)(C3)C2`, the bioavailability [1] was 30%, the dose excreted at 24 h [2] was 22% and the IC50 [3] was 88 nM. It also gave a Vd [4] of 2.7 L/kg, an IC50 [5] of under 100 nM and a solubility [6] of 597 µg/mL (≈ 1710 µM). It also gave a half-life [7] of 72 min, a fraction unbound [8] of 0.6 and a dose excreted at 24 h [9] of 20%. The IC50 [10] was 8 nM, the IC50 [11] was 980 nM and the clearance [12] was 30 mL/min/kg. It also gave an IC50 [13] of over 10 µM.
With `CN1CCN(C(=O)CC2(CC(=O)O)CCCC2)CC1` the inhibition [14] was 0%.
In the case of `CC(C)(CC(=O)NC1CC1)CC(=O)N[C@H]1C2CC3CC1C[C@@](O)(C3)C2`, the IC50 [10] is reported as 550 nM.
Compound `CC(C)(CC(=O)NC1CC1)CC(=O)N[C@H]1C2CC3CC1C[C@](C(=O)O)(C3)C2` has an IC50 [10] of over 1000 nM.
For `O=C(CCCC(=O)NC1C2CC3CC(C2)CC1C3)NC1CC1` (stereo unspecified), the IC50 [10] was over 1000 nM.
For `CC(C)(CC(=O)NC1CC1)CC(=O)N[C@H]1C2CC3CC1C[C@](C(N)=O)(C3)C2`, the bioavailability [1] was 10%, the dose excreted at 24 h [2] was 50% and the IC50 [3] was 10 nM. For the same compound, the Vd [4] was 3.1 L/kg, the IC50 [5] was under 1000 nM and the solubility [6] was 491 µg/mL (≈ 1310 µM). It also gave a half-life [7] of 36 min, a fraction unbound [8] of over 0.8 and a dose excreted at 24 h [9] of 24%. For the same compound, the IC50 [10] was 8 nM, the IC50 [11] was 31 nM and the clearance [12] was 55 mL/min/kg. The IC50 [13] was over 10 µM.
Compound `O=C(O)CC1(CC(=O)NCc2ccc(F)cc2Cl)CCCC1` has an IC50 [15] of 1200 nM.
